The results in this text go back to ChEMBL document CHEMBL1138070, “Inhibitors of HCV NS5B polymerase: synthesis and structure-activity relationships of N-alkyl-4-hydroxyquinolon-3-yl-benzothiadiazine sulfamides” (Bioorg Med Chem Lett, 2006).

Broadly, the IC50 is the point on the concentration scale where inhibition reaches its midpoint. High values mean a need for much substance, low ones inhibition by little substance. One may read the EC50 as the concentration giving half of the maximal effect.

Test [1] concerns the target T1, RNA-directed RNA polymerase (Hepacivirus hominis, UniProt O39930). Kind of test: Inhibition of HCV 1a NS5B RNA polymerase.
Test [2] has as its system Hepatitis C virus. Kind of test: Inhibition of HCV 1b replication in presence of 5% fetal calf serum. The test is classed as functional, organism-based, Hepatitis C virus subtype 1b. The essentials: (§1)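 Genotype 1b HCV replicon cell culture assay. The medium held 5% fetal calf serum […] and 40% human serum […]. EC50 is the mean of at least two independent determinations, standard deviation ±10%.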

The subject of test [3] is Hepatitis C virus. Kind of test: Inhibition of HCV 1b replication in presence of 40% human serum. It is filed as functional, organism-based, Hepatitis C virus subtype 1b. The essentials: as §1
For test [4], the target named is T1, RNA-directed RNA polymerase. Kind of test: Inhibition of HCV 1b NS5B RNA polymerase. On the set-up: species or system Hepatitis C virus subtype 1b.

Molecules are shown by their SMILES.

T1 sequence (O39930 whole entry): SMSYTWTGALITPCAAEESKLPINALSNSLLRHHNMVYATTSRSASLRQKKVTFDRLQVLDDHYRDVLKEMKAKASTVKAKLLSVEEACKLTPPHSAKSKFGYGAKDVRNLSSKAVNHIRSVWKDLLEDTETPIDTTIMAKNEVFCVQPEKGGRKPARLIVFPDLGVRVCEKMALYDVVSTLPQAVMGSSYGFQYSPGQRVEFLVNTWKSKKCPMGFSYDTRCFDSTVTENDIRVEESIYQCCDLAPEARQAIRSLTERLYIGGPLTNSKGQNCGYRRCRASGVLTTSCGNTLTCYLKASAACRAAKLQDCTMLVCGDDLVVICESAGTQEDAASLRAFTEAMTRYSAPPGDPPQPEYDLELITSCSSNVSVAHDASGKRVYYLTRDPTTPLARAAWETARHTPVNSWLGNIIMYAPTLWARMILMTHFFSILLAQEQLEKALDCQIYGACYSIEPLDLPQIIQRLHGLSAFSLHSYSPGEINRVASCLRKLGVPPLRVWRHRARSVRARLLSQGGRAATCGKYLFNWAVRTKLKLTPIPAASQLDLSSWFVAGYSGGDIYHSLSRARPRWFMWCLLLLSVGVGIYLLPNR

`COC(=O)c1ccc(NS(=O)(=O)Nc2ccc3c(c2)S(=O)(=O)N=C(c2c(O)c4cccnc4n(CCC(C)C)c2=O)N3)cc1` gave an IC50 in test [1] of 0.048 µM. Consider `CNS(=O)(=O)Nc1ccc2c(c1)S(=O)(=O)NC(c1c(O)c3ccccc3n(NC3CCC3)c1=O)=N2`, for which the concentration for a half-maximal effect (EC50) stood at 0.011 µM in the test with Hepatitis C virus [2] and 0.42 µM in the test with Hepatitis C virus [3]. Moreover, the IC50 in test [1] was 0.0087 µM. Turning to `CC(C)CCn1c(=O)c(C2=Nc3ccc(NS(=O)(=O)NC(=O)OCCC#N)cc3S(=O)(=O)N2)c(O)c2cccnc21`, the EC50 with Hepatitis C virus [2] was determined as 0.098 µM. In addition, the 50% inhibitory concentration (IC50) turned out to be 0.0067 µM in test [4] and 0.035 µM in test [1]. As for `CC(C)CCn1c(=O)c(C2=Nc3ccc(NS(=O)(=O)Nc4ccc(C(N)=O)cc4)cc3S(=O)(=O)N2)c(O)c2cccnc21`, the IC50 in test [1] is 0.018 µM. For the compound `C#CCOC(=O)NS(=O)(=O)Nc1ccc2c(c1)S(=O)(=O)N=C(c1c(O)c3cccnc3n(CCC(C)C)c1=O)N2`, the IC50 in test [1] came out at 0.072 µM. Compared with the last compound, the IC50 is about 4-fold higher.

For the compound `CC(C)CCn1c(=O)c(C2=NS(=O)(=O)c3cc(NS(=O)(=O)Nc4cccc(C(N)=O)c4)ccc3N2)c(O)c2cccnc21`, the IC50 in test [1] came out at 0.043 µM. The same measure, in the same setting: under `CC(C)CCn1c(=O)c(C2=NS(=O)(=O)c3cc(NS(=O)(=O)Nc4cccc(C(=O)NCC(N)=O)c4)ccc3N2)c(O)c2cccnc21` stands 0.043 µM. With `CC(C)CCn1c(=O)c(C2=NS(=O)(=O)c3cc(NS(=O)(=O)NCc4ccccc4)ccc3N2)c(O)c2cccnc21`, the 50% effective concentration (EC50) with Hepatitis C virus [2] turned out to be 0.398 µM. For the same compound, the results for the IC50 in test [4] and in test [1] were 0.044 µM and 0.0055 µM, respectively. The compound `COC(=O)c1ccccc1NS(=O)(=O)Nc1ccc2c(c1)S(=O)(=O)NC(c1c(O)c3cccnc3n(CCC(C)C)c1=O)=N2` came in with an IC50 in test [1] of 0.129 µM. That is a sub-micromolar value. Same read-out and setting: under `CCOC(=O)c1cccc(NS(=O)(=O)Nc2ccc3c(c2)S(=O)(=O)NC(c2c(O)c4cccnc4n(CCC(C)C)c2=O)=N3)c1` stands 0.132 µM. Take `CC(C)CCn1c(=O)c(C2=Nc3ccc(NS(=O)(=O)NC4CCCC4)cc3S(=O)(=O)N2)c(O)c2cccnc21`: in test [1], the midpoint of inhibition, the IC50, lay at 0.039 µM. For `NS(=O)(=O)Nc1ccc2c(c1)S(=O)(=O)NC(c1c(O)c3ccccc3n(NC3CCC3)c1=O)=N2`, the figures for the EC50 in the test on Hepatitis C virus [2] and in the test on Hepatitis C virus [3] were 0.003 µM and 0.081 µM, respectively. Moreover, the IC50 was determined as 0.0004 µM in test [4] and 0.0052 µM in test [1]. Take `COCCOC(=O)NS(=O)(=O)Nc1ccc2c(c1)S(=O)(=O)NC(c1c(O)c3cccnc3n(CCC(C)C)c1=O)=N2`: the IC50 in test [1] was 0.087 µM.

In the case of `CC(C)CCn1c(=O)c(C2=Nc3ccc(NS(=O)(=O)NCCO)cc3S(=O)(=O)N2)c(O)c2cccnc21`, the half-inhibitory concentration (IC50) in test [1] is 0.107 µM. Turning to `CC(C)CCn1c(=O)c(C2=Nc3ccc(NS(=O)(=O)NC(=O)OCCN)cc3S(=O)(=O)N2)c(O)c2cccnc21`, the midpoint of inhibition in test [1], the IC50, lay at 0.021 µM. Still for that read-out and setting: under `C=CCOC(=O)NS(=O)(=O)Nc1ccc2c(c1)S(=O)(=O)N=C(c1c(O)c3cccnc3n(CCC(C)C)c1=O)N2` stands 0.088 µM. `CC(C)CCn1c(=O)c(C2=Nc3ccc(NS(=O)(=O)NCCc4ccccc4)cc3S(=O)(=O)N2)c(O)c2cccnc21`: in the test on Hepatitis C virus [2], the EC50 amounted to 1.27 µM. For the same compound, the concentration for half-maximal inhibition (IC50) in test [4] came to 0.037 µM; in test [1], 0.018 µM. Consider `CC(C)CCn1c(=O)c(C2=NS(=O)(=O)c3cc(NS(C)(=O)=O)ccc3N2)c(O)c2cccnc21`, for which the IC50 in test [4] was 0.006 µM; in test [1] it was 0.0024 µM.

For the compound `COc1ccccc1CNS(=O)(=O)Nc1ccc2c(c1)S(=O)(=O)NC(c1c(O)c3cccnc3n(CCC(C)C)c1=O)=N2`, the IC50 in test [1] worked out at 0.057 µM.

Consider `CC(C)CCn1c(=O)c(C2=Nc3ccc(NS(=O)(=O)NCc4cccc([N+](=O)[O-])c4)cc3S(=O)(=O)N2)c(O)c2cccnc21`, for which the concentration for half-maximal inhibition (IC50) in test [1] was determined as 0.013 µM. This IC50 is about 4.4-fold lower than that of the compound before. As for `CC(C)CCn1c(=O)c(C2=Nc3ccc(NS(=O)(=O)NC(=O)OCC(=O)O)cc3S(=O)(=O)N2)c(O)c2cccnc21`, in test [1], the 50% inhibitory concentration (IC50) is 0.05 µM. As to `CC(C)CCn1c(=O)c(C2=Nc3ccc(NS(=O)(=O)NC(=O)OCCCl)cc3S(=O)(=O)N2)c(O)c2cccnc21`, the IC50 in test [1] amounted to 0.189 µM. The same measure, in the same setting: under `COC(=O)NS(=O)(=O)Nc1ccc2c(c1)S(=O)(=O)N=C(c1c(O)c3cccnc3n(CCC(C)C)c1=O)N2` stands 0.063 µM. The same measure, in the same setting: with `CC(C)CCn1c(=O)c(C2=NS(=O)(=O)c3cc(NS(=O)(=O)Nc4ccc(C(=O)O)cc4)ccc3N2)c(O)c2cccnc21` the figure was 0.02 µM.

In test [1], `CC(C)CCn1c(=O)c(C2=NS(=O)(=O)c3cc(NS(=O)(=O)N(C)C(=O)OCc4ccccc4)ccc3N2)c(O)c2cccnc21` came in with a half-inhibitory concentration (IC50) of 0.121 µM. Same read-out and setting: with `CNS(=O)(=O)Nc1ccc2c(c1)S(=O)(=O)NC(c1c(O)c3cccnc3n(CCC(C)C)c1=O)=N2` the figure was 0.014 µM; with `CNC(=O)c1ccc(NS(=O)(=O)Nc2ccc3c(c2)S(=O)(=O)N=C(c2c(O)c4cccnc4n(CCC(C)C)c2=O)N3)cc1`, 0.043 µM. The same measure, in the same setting: under `CC(C)CCn1c(=O)c(C2=Nc3ccc(NS(=O)(=O)Nc4ccccc4)cc3S(=O)(=O)N2)c(O)c2cccnc21` stands 0.041 µM; under `CCOC(=O)COC(=O)NS(=O)(=O)Nc1ccc2c(c1)S(=O)(=O)NC(c1c(O)c3cccnc3n(CCC(C)C)c1=O)=N2`, 0.061 µM.

`CC(C)CCn1c(=O)c(C2=Nc3ccc(NS(=O)(=O)NC(=O)OCc4ccccc4)cc3S(=O)(=O)N2)c(O)c2cccnc21` returned a concentration for half-maximal inhibition (IC50) in test [1] of 0.058 µM.

With `CC(C)CCn1c(=O)c(C2=Nc3ccc(NS(=O)(=O)NCCC(N)=O)cc3S(=O)(=O)N2)c(O)c2cccnc21`, half-maximal inhibition in test [1] (IC50) was put at 0.02 µM. Still for that read-out and setting: with `CC(C)CCn1c(=O)c(C2=Nc3ccc(NS(=O)(=O)NC4CCNCC4)cc3S(=O)(=O)N2)c(O)c2cccnc21` the figure was 0.032 µM. In the case of `CC(C)CCn1c(=O)c(C2=Nc3ccc(NS(=O)(=O)Nc4cccc(C(=O)O)c4)cc3S(=O)(=O)N2)c(O)c2cccnc21`, the midpoint of inhibition in test [1], the IC50, lay at 0.115 µM. `COc1cccc(CNS(=O)(=O)Nc2ccc3c(c2)S(=O)(=O)NC(c2c(O)c4cccnc4n(CCC(C)C)c2=O)=N3)c1` yielded a half-inhibitory concentration (IC50) in test [1] of 0.015 µM. In test [1], `CC(C)CCn1c(=O)c(C2=Nc3ccc(NS(=O)(=O)NC4CCCCC4)cc3S(=O)(=O)N2)c(O)c2cccnc21` returned an IC50 of 0.067 µM. In the case of `CC(C)CCn1c(=O)c(C2=NS(=O)(=O)c3cc(NS(N)(=O)=O)ccc3N2)c(O)c2cccnc21`, the concentration giving a half-maximal response (EC50) in the test on Hepatitis C virus [2] turned out to be 0.017 µM. Moreover, the IC50 was found to be 0.0028 µM in test [4] and 0.009 µM in test [1]. Consider `CC(C)CCn1c(=O)c(C2=Nc3ccc(NS(=O)(=O)NCCN)cc3S(=O)(=O)N2)c(O)c2cccnc21`, for which, in test [1], half-maximal inhibition (IC50) was put at 0.01 µM.

Take `CC(C)CCn1c(=O)c(C2=Nc3ccc(NS(=O)(=O)NC(=O)OCCOCc4ccccc4)cc3S(=O)(=O)N2)c(O)c2cccnc21`: the 50% inhibitory concentration (IC50) in test [1] came to 0.096 µM. On the same count and under the same terms, under `COc1ccc(CNS(=O)(=O)Nc2ccc3c(c2)S(=O)(=O)N=C(c2c(O)c4cccnc4n(CCC(C)C)c2=O)N3)cc1` stands 0.01 µM.

Consider `CC(C)CCn1c(=O)c(C2=Nc3ccc(NS(=O)(=O)NN4CCCC4)cc3S(=O)(=O)N2)c(O)c2cccnc21`, for which the IC50 in test [1] amounted to 0.027 µM.
